According to PubChem BioAssay:

experiment: LAP4-GFP expression modulators in yeast, confirmation, cell-based, cherry picks, flow cytometry, mother/daughter gates (AID 2271);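 note: ratio of sample to DMSO plate mean so 100% equals DMSO level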; details: S. cerevisiae LAP4-GFP strain, 3 h, measured here: mother cell gate response, at 10 µM, stronger effect = higher value, 100 means same as DMSO control
Procedure, shortened: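 Measured by: GFP by flow cytometry. Test system: GFP-fusion yeast strain. Input: yeast cells seeded at OD600 of 0.2. Timing: 30 °C, 3 h compound incubation, rotating. Buffer or medium: synthetic complete medium for yeast. Benchmarks: DMSO-only negative wells, rapamycin 400 ng/mL positive wells. Compound: 10 µM single dose.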

Structure (SMILES)	GFP response relative to DMSO
CCOC(=O)c1ccc(NC(=O)CCc2nc(-c3ccc(Cl)cc3)no2)cc1	100%
O=C(Nc1cc(Sc2ccccn2)cc([N+](=O)[O-])c1)c1ccc([N+](=O)[O-])cc1	98.4%
O=C1c2ccccc2C(=O)N1OS(=O)(=O)c1ccc(F)cc1	129%
Cc1ccc(N2CCN(C(=O)c3ccccc3Br)CC2)c(C)c1	96.1%
CCCc1[nH]nc2c1C1(C(=O)N(C(C)C)c3ccccc31)C(C#N)=C(N)O2 (stereo not drawn)	96.4%
O=C1c2cccc3c([N+](=O)[O-])ccc(c23)C(=O)N1O	251%
COC(=O)Cn1nc(-c2ccccc2)c2cc(Cl)ccc21	104%
O=C1C(Cl)=C(NCCc2ccccc2)C(=O)N1CCc1ccccc1	101%
O=c1c(-c2ccc(Cl)cc2)[n+]([O-])c2ccccc2n1O	177%
CCc1ccccc1OCc1nnc(N)s1	97.3%
Cc1ccc(/C=C2/SC(=S)N(C3CCCCC3)C2=O)o1	161%
O=C(Cn1cc(/C=C\[N+](=O)[O-])c2ccccc21)Nc1ccccc1	94%
Cc1nnc(NC(=O)c2ccc(S(=O)(=O)N3CCCCCC3)cc2)o1	97.3%
